Results reported in PubChem BioAssay AID504383 (The Scripps Research Institute Molecular Screening Center, 2011).
Out of some 2,500 compounds screened, about 1,200 (48%) were called active. The set was probably picked from earlier hits. This is one part of the list. Values without a mark were called inactive.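 Rule for the calls: active = mean activation above the low control average plus 3 SD, as set in the primary screen (cut at about 12% in these data); inactive = the rest.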

target: Troponin I, cardiac muscle (Homo sapiens) + Troponin T, cardiac muscle (Homo sapiens) + Troponin C, slow skeletal and cardiac muscles (Homo sapiens) (UniProt P19429+P45379+P63316); assay: calcium sensitizers of cardiac thin filaments – biochemical, IANBD-TnC fluorescence, triplicate, confirmation (AID 504383); settings: IANBD-labeled cardiac RTF, Ca2+ sensitivity fluorescence; at 7.2 µM; stronger effect = higher value; scaled from EC20 to saturating calcium; tested at EC20 calcium, 0.472 mM;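 note: 0% = DMSO at 0.472 mM calcium and 100% = DMSO at 2.9 mM calcium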
In short: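 System: Labelled thin filament complex | Technique: Filament fluorescence intensity | Benchmarks: Low control EC20 calcium, high control EC100 calcium | Timing: 15 min at 25 °C | Compound dosing: One dose, 7.2 µM nominal | Probe or stimulus: Ca2+ 0.472 mM, EC20 level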

**Q.** How did the activation turn out when `COc1ccc(Nc2nc3ccc(C)cc3cc2C#N)c(OC)c1` was run?
**A.** The activation was 3.9%.

**Q.** For `Cc1cc(C)n(-c2ccc(C(=O)O)cc2)n1`, which activation is on record?
**A.** The activation was 16.2% (active).

**Q.** Which activation does the source give for `CCCCOC(=O)Nc1nnc(C(C)C)s1` here?
**A.** The activation was 617% (active).

**Q.** `CC(=O)Nc1ccc(N=Cc2nc(-c3ccc(C)cc3)oc2O)cc1` was tested. Which activation did it give?
**A.** The activation was 33.1% (active).

**Q.** With `COc1ccccc1N=C1NC(=O)/C(=C/c2ccc(N(C)C)cc2)S1` as the molecule, how does the activation read?
**A.** Its activation is 10.9%.

**Q.** Which activation does the source give for `O=C1Nc2ccccc2/C1=C/c1cnc(-c2ccccc2)[nH]1` here?
**A.** The activation was 92.3% (active).

**Q.** `CCn1c(CSCc2ccccc2)n[nH]c1=S` was tested. Which activation did it give?
**A.** Its activation is 15.7% (active).

**Q.** With `Cn1c(=O)c(NCCc2ccccc2)c2c3c(cccc31)C(=O)c1ccccc1-2` as the molecule, how does the activation read?
**A.** The activation was 2.98%.

**Q.** How did the activation turn out when `O=C(C[n+]1cccc2ccccc21)c1ccccc1` was run?
**A.** The activation was 10.7%.

**Q.** With `C[n+]1ccc(/C=C/c2c[nH]c3ccccc23)cc1` as the molecule, how does the activation read?
**A.** The activation was 45.7% (active).

**Q.** How did the activation turn out when `O=c1[nH]c2ccccc2nc1/C=C/c1ccccc1` was run?
**A.** The activation was 351% (active).

**Q.** With `Oc1ccc2ccc3cccc[n+]3c2c1` as the molecule, how does the activation read?
**A.** Its activation is 68.4% (active).

**Q.** How did the activation turn out when `O=C(Nc1ccc(S(=O)(=O)Nc2ncccn2)cc1)C1CC(=O)N(c2ccccc2)C1` (stereo unspecified) was run?
**A.** Its activation is 0.68%.

**Q.** `CN1C(=O)c2cccc3c(N)ccc(c23)C1=O` was tested. Which activation did it give?
**A.** Its activation is 5.53%.

**Q.** For `N#C/C(=C\c1ccc(N2CCOCC2)o1)c1nc2ccccc2[nH]1`, which activation is on record?
**A.** Its activation is 29.6% (active).

**Q.** For `CCc1ccc(C(C)NC(=O)c2ncn[nH]2)cc1` (stereo unspecified), which activation is on record?
**A.** The activation was 17.2% (active).

**Q.** For `Cc1cccn2c(=O)c(/C=C3\SC(=S)NC3=O)c(NCCCN3CCOCC3)nc12`, which activation is on record?
**A.** The activation was 63.9% (active).

**Q.** With `CC(=O)c1nnn(-c2nc(N3CCCC3)nc(N(c3ccccc3)c3ccccc3)n2)c1C` as the molecule, how does the activation read?
**A.** The activation was 5.27%.

**Q.** `COc1ccc(/C=C2\CC/C(=C\c3ccc(OC)cc3OC)C2=O)c(OC)c1` was tested. Which activation did it give?
**A.** The activation was 50.4% (active).

**Q.** `Nc1nc(NCc2ccco2)nc(N2CCCCCC2)c1[N+](=O)[O-]` was tested. Which activation did it give?
**A.** The activation was 6.31%.

**Q.** How did the activation turn out when `O=C1c2ccccc2-c2onc3ccc(Oc4ccccc4)c1c23` was run?
**A.** Its activation is 7.69%.

**Q.** For `O=C(NCc1cccnc1)/C(=C\c1ccc(-c2ccc(Cl)c(Cl)c2)o1)S(=O)(=O)c1ccccc1`, which activation is on record?
**A.** Its activation is 5.91%.

**Q.** For `O=C(Nc1ccccc1)C1=C[C@H](c2ccc3c(c2)OCO3)C[C@H](OCCCCO)O1`, which activation is on record?
**A.** Its activation is 13% (active).

**Q.** For `CCO[C@@H]1OC(C(=O)O)=C[C@H](c2coc3ccccc3c2=O)[C@H]1CCCO`, which activation is on record?
**A.** Its activation is 9.42%.

**Q.** `COc1cccc(C2CC(c3ccccc3)n3ncnc3N2)c1` (stereo unspecified) was tested. Which activation did it give?
**A.** Its activation is 19.8% (active).

**Q.** Which activation does the source give for `Cc1cc(N2CCN(c3nc(-c4ccc([N+](=O)[O-])cc4)cs3)CC2)c2ccccc2n1` here?
**A.** The activation was 14.9% (active).

**Q.** Which activation does the source give for `CCCCC(=O)Nc1ccc(C(=O)Nc2ccc(OC)cc2[N+](=O)[O-])cc1` here?
**A.** Its activation is 13.3% (active).

**Q.** For `Cc1ccc(S(=O)(=O)N2CCOCC2)cc1NC(=O)CSc1nccn1C`, which activation is on record?
**A.** Its activation is 11.4%.

**Q.** `CN(C)c1ccc(/C=C2\NC(=S)N(Cc3ccccc3)C2=O)cc1` was tested. Which activation did it give?
**A.** Its activation is 217% (active).

**Q.** With `CN1CCN(/N=C/c2ccc(OCc3ccccc3)cc2)CC1` as the molecule, how does the activation read?
**A.** The activation was 309% (active).

**Q.** Which activation does the source give for `CC(CC(=O)N1CCc2ccccc21)n1cccn1` (stereo unspecified) here?
**A.** The activation was 5.25%.

**Q.** For `CCC(=O)N1CCC2(CC1)Oc1ccc(Cl)cc1C(=O)C21CC(c2cccnc2)=NO1` (stereo unspecified), which activation is on record?
**A.** Its activation is 19.6% (active).

**Q.** How did the activation turn out when `Cc1cc2nc3c(=O)[nH]c(=O)[nH]c3nc2c([N+](=O)[O-])c1N` was run?
**A.** Its activation is 2.96%.

**Q.** Which activation does the source give for `COc1ccc(COc2cc(-c3cccc(OC)c3)nc3ccc(NC(=O)c4ccc(C)cc4)cc23)cc1` here?
**A.** The activation was 1.71%.

**Q.** How did the activation turn out when `Cc1cccn2c(=O)c(/C=C3\SC(=S)N(CC(C)C)C3=O)c(NCCCOC(C)C)nc12` was run?
**A.** Its activation is 111% (active).

**Q.** With `O=C(O)/C=C/C(=O)NCc1csc2ccccc12` as the molecule, how does the activation read?
**A.** The activation was 278% (active).

**Q.** For `CC(=O)Nc1sc2c(c1-c1nc3ccccc3s1)CCN(C(C)C)C2`, which activation is on record?
**A.** Its activation is 10.5%.

**Q.** For `COc1ccc(NC(=O)Nc2cccnc2)c(OC)c1`, which activation is on record?
**A.** The activation was 5.8%.

**Q.** How did the activation turn out when `COc1ccc(CN2CCC(C(=O)N3CCN(c4ccccc4F)CC3)CC2)cc1OC` was run?
**A.** Its activation is 8.86%.

**Q.** How did the activation turn out when `CCOC(=O)C(C(=O)Nc1cccc(C)n1)C1CCCCC1` (stereo unspecified) was run?
**A.** Its activation is 7.01%.

**Q.** Which activation does the source give for `Cc1n[nH]c(C)c1N1C(=O)c2cccc3c(N4CCCCCC4)ccc(c23)C1=O` here?
**A.** The activation was 5.61%.

**Q.** How did the activation turn out when `CN(C)c1ccc(/C=C2\C(=N)N3N=C(CC(=O)N4CCCCC4)SC3=NC2=O)cc1` was run?
**A.** The activation was 41.6% (active).

**Q.** For `CC(C)CCN1C(=O)c2cccc3c(N)ccc(c23)C1=O`, which activation is on record?
**A.** Its activation is 15.7% (active).

**Q.** With `CCCOc1ccc(C2C(C(=O)/C=C/c3ccco3)=C(O)C(=O)N2CCN2CCOCC2)cc1OC` (stereo unspecified) as the molecule, how does the activation read?
**A.** The activation was 14% (active).

**Q.** With `CCN(CC)c1ccc2c(Cl)c(Br)c(=O)oc2c1` as the molecule, how does the activation read?
**A.** The activation was 8.56%.

**Q.** For `Cc1ccc(-c2nc(N)n(C(=O)c3cccnc3)n2)cc1`, which activation is on record?
**A.** Its activation is 148% (active).

**Q.** With `C=CCN1C=CC(=C/C=C(/C#N)C(=O)OCC)C=C1` as the molecule, how does the activation read?
**A.** The activation was 4.84%.

**Q.** Which activation does the source give for `COc1ccc(/C=N/NC(=O)c2cc(OC)c(OC)c(OC)c2)cc1CN1CCc2cc(OC)c(OC)cc2C1C` (stereo unspecified) here?
**A.** Its activation is 28.3% (active).

**Q.** Which activation does the source give for `C[C@H](CO)N1C[C@H](C)[C@@H](CN(C)Cc2ccncc2)Oc2c(NS(=O)(=O)c3ccc(F)cc3)cccc2C1=O` here?
**A.** The activation was 10.3%.

**Q.** How did the activation turn out when `CN1CCCc2cc3c(C(F)(F)F)cc(=O)oc3nc21` was run?
**A.** The activation was 10.7%.

**Q.** `Cc1cc(Cl)ccc1OCC(=O)NCCOc1nc(N2CCOCC2)nc(N2CCOCC2)n1` was tested. Which activation did it give?
**A.** The activation was 6.88%.

**Q.** For `COc1cc(/C=C(\C#N)c2nc3ccccc3[nH]2)cc(OC)c1O`, which activation is on record?
**A.** The activation was 37.9% (active).

**Q.** Which activation does the source give for `O=C(NCc1cccc(F)c1)c1cccc2c1C(=O)c1ccc(N3CCCC3)cc1S2(=O)=O` here?
**A.** Its activation is 8.28%.

**Q.** For `CCSc1cc(N2CCCC2)nc(-c2ccc(Cl)cc2)n1`, which activation is on record?
**A.** The activation was 6.74%.

**Q.** How did the activation turn out when `O=C(Nc1ccccc1-c1ccccc1)c1ccc(Cl)c([N+](=O)[O-])c1` was run?
**A.** The activation was 48.5% (active).

**Q.** `CN(CC(=O)NCc1ccco1)S(=O)(=O)c1cccc2cccnc12` was tested. Which activation did it give?
**A.** The activation was 32.8% (active).

**Q.** For `CC1CCN(c2ccc3c(c2)S(=O)(=O)c2cccc(C(=O)NCc4ccc(F)cc4)c2C3=O)CC1`, which activation is on record?
**A.** The activation was 1.28%.

**Q.** `COc1cccc(CNC(=O)C2CCCN(c3nc4ccccc4o3)C2)c1` (stereo unspecified) was tested. Which activation did it give?
**A.** Its activation is 1.39%.

**Q.** How did the activation turn out when `CCN1C(=O)[C@@H]2[C@@H](c3ccc(-c4cccc(Cl)c4)cc3)N3CCC[C@@]3(C(=O)OC)[C@@H]2C1=O` was run?
**A.** Its activation is 14% (active).

**Q.** How did the activation turn out when `O=C(OCCN1C(=O)c2cccc3c(N4CCOCC4)ccc(c23)C1=O)c1ccccc1Cl` was run?
**A.** Its activation is 13.6% (active).

**Q.** For `COc1cc(/C=C(/C#N)C(=O)NCCCc2ccccc2)ccc1OCC(=O)O`, which activation is on record?
**A.** Its activation is 11.5%.
